According to PMC4201344 (ACS Chemical Biology, 2014):
Positions count from the first letter of the chain named. “Also recorded” adds a separate entry of the source.

How the values were obtained:
GluClβ T6′S = GluClβ T6′S (Caenorhabditis elegans, UniProt Q17328, T283S); experiment: two-electrode voltage clamp, Xenopus laevis oocytes; type: cell-based, C. elegans; details: glutamate
[1] = tested on: GluClβ with α signal peptide, T6′S, F96TAG F1–Phe; experiment: two-electrode voltage clamp, Xenopus laevis oocytes, nonsense suppression; type: cell-based, C. elegans; details: glutamate
GluClβ T10′A = target: T1, GluClβ T10′A (Caenorhabditis elegans, UniProt Q17328, T287A); experiment: two-electrode voltage clamp, Xenopus laevis oocytes; type: cell-based, C. elegans
T1 sequence (Q17328 23-434 T287A): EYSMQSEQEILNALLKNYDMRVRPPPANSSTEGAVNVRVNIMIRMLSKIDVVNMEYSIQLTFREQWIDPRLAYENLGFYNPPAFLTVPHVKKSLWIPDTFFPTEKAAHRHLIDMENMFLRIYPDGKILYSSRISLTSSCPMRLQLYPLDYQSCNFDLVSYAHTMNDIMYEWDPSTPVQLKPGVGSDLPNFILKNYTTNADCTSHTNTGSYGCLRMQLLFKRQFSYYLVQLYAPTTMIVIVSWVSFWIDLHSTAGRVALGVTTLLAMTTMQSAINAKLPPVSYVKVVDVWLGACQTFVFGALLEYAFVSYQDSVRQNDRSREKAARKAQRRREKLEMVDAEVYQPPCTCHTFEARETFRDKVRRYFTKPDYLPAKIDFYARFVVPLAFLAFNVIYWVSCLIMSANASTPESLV

[2] = tested on: GluClβ with α signal peptide, T6′S, Y156TAG F1–Phe; experiment: two-electrode voltage clamp, Xenopus laevis oocytes, nonsense suppression; type: cell-based, C. elegans; details: glutamate
[3] = tested on: GluClβ T6′S, Y206TAG F1–Phe; experiment: as above; type: cell-based, C. elegans; details: glutamate
[4] = tested on: GluClβ T6′S, Y206TAG Me–Phe; experiment: as above; type: cell-based, C. elegans; details: glutamate
GluClβ T13′A = target: T2, GluClβ T13′A (Caenorhabditis elegans, UniProt Q17328, T290A); experiment: two-electrode voltage clamp, Xenopus laevis oocytes; type: cell-based, C. elegans; details: glutamate
T2 sequence (Q17328 23-434 T290A): T1 sequence (Q17328 23-434 T287A) with A265T, T268A

[5] = tested on: GluClβ T6′S, Y206TAG F2–Phe (3,5-F2–Phe); experiment: two-electrode voltage clamp, Xenopus laevis oocytes, nonsense suppression; type: cell-based, C. elegans; details: glutamate
GluClα T2′A = details: otherwise glutamate-insensitive channel; cited from earlier work
GluClβ T6′S, R59A = GluClβ T6′S, R59A (Caenorhabditis elegans, UniProt Q17328, R85A/T283S); experiment: two-electrode voltage clamp, Xenopus laevis oocytes; type: cell-based, C. elegans; details: glutamate
GluClβ T6′S, R59A, sequence (Q17328 23-434 R85A/T283S): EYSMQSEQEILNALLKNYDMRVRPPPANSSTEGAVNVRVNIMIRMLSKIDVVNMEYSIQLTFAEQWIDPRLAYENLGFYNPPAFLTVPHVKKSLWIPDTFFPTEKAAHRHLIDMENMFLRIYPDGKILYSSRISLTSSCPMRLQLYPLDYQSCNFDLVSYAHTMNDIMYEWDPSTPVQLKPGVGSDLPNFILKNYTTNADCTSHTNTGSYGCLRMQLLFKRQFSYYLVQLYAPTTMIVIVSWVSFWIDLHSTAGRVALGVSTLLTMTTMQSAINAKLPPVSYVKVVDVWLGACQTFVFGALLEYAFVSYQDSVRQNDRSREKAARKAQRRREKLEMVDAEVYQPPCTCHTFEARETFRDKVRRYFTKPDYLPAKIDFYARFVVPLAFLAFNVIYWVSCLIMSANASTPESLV
Summary of the method: (§1)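 C. elegans GluClβ (mammalian codon-optimised) in pGEMhe, mutated by QuikChange; T7 mRNA. […] Voltage clamp at −60 mV in Ca-free ND96, pH 7.5. […] Peak currents taken from baseline, normalised, averaged per concentration, and fit to Hill equation (EC50, nH).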

[6] = tested on: GluClβ with α signal peptide, T6′S, Y156TAG OMe–Phe; experiment: two-electrode voltage clamp, Xenopus laevis oocytes, nonsense suppression; type: cell-based, C. elegans; details: glutamate
Summary of the method: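 Site-specific TAG codon, read by 74mer THG73 tRNA ligated to dCA-acylated amino acid; NVOC removed by 5 min xenon-lamp irradiation just before injection. Oocytes coinjected with 37.5 ng mRNA plus ~1 μg/μL tRNA at 48 and 24 h pre-recording; unacylated 76mer tRNA served as read-through control.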

[7] = tested on: GluClβ with α signal peptide, T6′S, Y156TAG F3–Phe; experiment: two-electrode voltage clamp, Xenopus laevis oocytes, nonsense suppression; type: cell-based, C. elegans; details: glutamate
GluClβ L9′F = GluClβ L9′F (Caenorhabditis elegans, UniProt Q17328, L286F); experiment: two-electrode voltage clamp, Xenopus laevis oocytes; type: cell-based, C. elegans; details: glutamate
GluClβ L9′F, sequence (Q17328 23-434 L286F): as the sequence (Q17328 23-434 R85A/T283S) above, with A63R, S261T, L264F counted along it
Summary of the method: as §1

GluClβ AG-2′,-1′PA = GluClβ AG-2′,-1′PA (Caenorhabditis elegans, UniProt Q17328, A275P/G276A); experiment: two-electrode voltage clamp, Xenopus laevis oocytes; type: cell-based, C. elegans; details: glutamate
GluClβ AG-2′,-1′PA, sequence (Q17328 23-434 A275P/G276A): as the sequence (Q17328 23-434 R85A/T283S) above, with A63R, A253P, G254A, S261T counted along it

GluClβ T10′S = target: T3, GluClβ T10′S (Caenorhabditis elegans, UniProt Q17328, T287S); experiment: as above; type: cell-based, C. elegans; details: glutamate
T3 sequence (Q17328 23-434 T287S): T1 sequence (Q17328 23-434 T287A) with A265S

GluClβ L9′V = GluClβ L9′V (Caenorhabditis elegans, UniProt Q17328, L286V); experiment: two-electrode voltage clamp, Xenopus laevis oocytes; type: cell-based, C. elegans; details: glutamate
GluClβ L9′V, sequence (Q17328 23-434 L286V): as the sequence (Q17328 23-434 R85A/T283S) above, with A63R, S261T, L264V counted along it
Summary of the method: as §1

GluClβ T6′S, sequence (Q17328 23-434 T283S): as the sequence (Q17328 23-434 R85A/T283S) above, with A63R counted along it

`N[C@@H](CCC(=O)O)C(=O)O` [glutamate] showed a Hill (GluClβ T6′S) of 2.4 ± 0.3, an EC50 [1] of 80 ± 2 µM and a Hill [1] of 2.8 ± 0.2. The Imax [1] was 0.1–0.5 μA, the EC50 (GluClβ T10′A; glutamate) was 13 ± 1 µM and the Hill (GluClβ T10′A; glutamate) was 2.8 ± 0.1. The Imax (GluClβ T10′A; glutamate) was 2–28 μA, the “increase in receptor sensitivity” value (GluClβ T10′A; vs WT) was 27 fold and the EC50 [2] was 14 ± 1 mM. The Hill [2] was 2.0 ± 0.1, the Imax [2] was 0.1–5 μA and the EC50 [3] was 640 ± 10 µM. The Hill [3] was 2.8 ± 0.1, the Imax [3] was 0.04–0.34 μA and the EC50 [4] was 98 ± 3 µM. For the same compound, the Hill [4] was 2.4 ± 0.1, the Imax [4] was 0.05–7 μA and the EC50 (GluClβ T13′A) was 38 ± 1 µM. For the same compound, the Hill (GluClβ T13′A) was 2.8 ± 0.1, the Imax (GluClβ T13′A) was 0.1–6 μA and the Imax [5] was 0.1–0.6 μA. For the same compound, the EC50 ([5]; no plateau at highest concentration 100 mM) was > 100 mM, the glutamate sensitivity (GluClα T2′A) was “restore glutamate sensitivity” and the EC50 (GluClβ T6′S, R59A) was “no response”. For the same compound, the EC50 [6] was “nonfunctional; also recorded: no response”, the EC50 [7] was 65 ± 5 mM and the Hill [7] was 1.7 ± 0.1. For the same compound, the Imax [7] was 0.3–2 μA, the EC50 (GluClβ L9′F) was “constitutively active” and the Imax (GluClβ AG-2′,-1′PA) was 12–66 μA. The EC50 (GluClβ T10′S) was 11 ± 1 µM, the Hill (GluClβ T10′S) was 2.5 ± 0.1 and the Imax (GluClβ T10′S) was 0.3–4 μA. The EC50 (GluClβ L9′V) was “no response”.
